In brackets after ≈: the same amount, converted by molar mass.
Columns and labels:
Salmonella typhimurium = test: Antibacterial activity against Salmonella enterica subspecies enterica serotype typhimurium ATCC 14028 after 18 hrs; type: functional, Salmonella enterica subsp. enterica serovar Typhimurium; settings: ATCC 14028, 18 h
In short: (§1)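 Broth microdilution in Nutrient Broth No. 2; stocks in ethanol diluted to 0.01–128 µg/ml (triclosan) or 0.25–256 µg/ml (glycosides). Overnight 37 °C NB2 cultures diluted 1 in 10^4 in saline and added to the dilutions. Incubation at 37 °C with agitation, OD read every 15 min; MIC is the lowest concentration preventing any OD rise after 18 h.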

Escherichia coli [1] = test: Antibacterial activity against Escherichia coli ATCC 35218 after 18 hrs; type: functional; settings: ATCC 35218, 18 h; in short: as §1
Escherichia coli [2] = test: Antibacterial activity against Escherichia coli ATCC 11775 after 18 hrs; type: functional; in short: as §1
Streptococcus viridans = test: Antibacterial activity against Streptococcus viridans OCC 234 after 18 hrs; type: functional; settings: OCC 234, 18 h
In short: (§2)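 Broth microdilution in Nutrient Broth No. 2. Ethanol stocks were diluted in broth to 0.01–128 µg/ml for triclosan and 0.25–256 µg/ml for glycosides. Overnight 37°C NB2 cultures were diluted 1 in 10^4 in saline and added to the wells. Plates were incubated at 37°C with OD read every 15 min after agitation. MIC was the lowest concentration giving no OD increase at 18 h.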

Enterococcus faecalis = test: Antibacterial activity against Enterococcus faecalis ATCC 33186 after 18 hrs; type: functional; settings: ATCC 33186, 18 h; in short: as §1
Klebsiella pneumoniae = test: Antibacterial activity against Klebsiella pneumoniae ATCC 13883 after 18 hrs; type: functional; settings: ATCC 13883, 18 h; in short: as §1
Proteus mirabilis = test: Antibacterial activity against Proteus mirabilis ATCC 12453 after 18 hrs; type: functional; settings: ATCC 12453, 18 h; in short: as §1
Escherichia coli [3] = test: Antibacterial activity against Escherichia coli ATCC 25922 after 18 hrs; type: functional; settings: ATCC 25922, 18 h; in short: as §1
Staphylococcus aureus [4] = test: Antibacterial activity against Staphylococcus aureus ATCC 6538P after 18 hrs; type: functional; in short: as §1
[5] = Antibacterial activity against Salmonella enterica subspecies enterica serotype Pullorum OCC 273 after 18 hrs; type: functional, Salmonella enterica subsp. enterica serovar Pullorum; settings: OCC 273, 18 h; in short: as §1
Escherichia coli [6] = test: Antibacterial activity against Escherichia coli ATCC 8739 after 18 hrs; type: functional; settings: ATCC 8739, 18 h; in short: as §1
Proteus vulgaris = test: Antibacterial activity against Proteus vulgaris OCC 195 after 18 hrs; type: functional; settings: OCC 195, 18 h; in short: as §1
[7] = Antibacterial activity against Salmonella enterica subspecies enterica serotype Indiana OCC 597 after 18 hrs; type: functional, Salmonella enterica subsp. enterica serovar Indiana; settings: OCC 597, 18 h; in short: as §1
Enterococcus faecium = test: Antibacterial activity against Enterococcus faecium ATCC 19434 after 18 hrs; type: functional; settings: ATCC 19434, 18 h; in short: as §1
Staphylococcus aureus [8] = test: Antibacterial activity against Staphylococcus aureus ATCC 6538 after 18 hrs; type: functional; settings: ATCC 6538, 18 h; in short: as §1
Streptococcus pneumoniae = test: Antibacterial activity against Streptococcus pneumoniae ATCC 49619 after 18 hrs; type: functional; settings: ATCC 49619, 18 h; in short: as §2
[9] = tested on: Salmonella enterica subsp. enterica serovar Abony; test: Antibacterial activity against Salmonella enterica subspecies enterica serotype Abony NCTC 6017 after 18 hrs; type: functional; settings: NCTC 6017, 18 h; in short: as §1
Klebsiella aerogenes = test: Antibacterial activity against Enterobacter aerogenes ATCC 13048 after 18 hrs; type: functional; settings: ATCC 13048, 18 h; in short: as §1
[10] = Antibacterial activity against Salmonella enterica subspecies enterica serotype Arizonae OCC 706 after 18 hrs; type: functional, Salmonella enterica subsp. enterica serovar Arizonae; settings: OCC 706, 18 h; in short: as §1
[11] = tested on: Staphylococcus haemolyticus; test: Antibacterial activity against Staphylococcus haemolyticus OCC 2223 after 18 hrs; type: functional; settings: OCC 2223, 18 h; in short: as §2
Staphylococcus aureus [12] = test: Antibacterial activity against Staphylococcus aureus NCTC 13758 after 18 hrs; type: functional; settings: NCTC 13758, 18 h; in short: as §1
Citrobacter freundii = test: Antibacterial activity against Citrobacter freundii OCC 851 after 18 hrs; type: functional; settings: OCC 851, 18 h; in short: as §1
[13] = tested on: Staphylococcus epidermidis; test: Antibacterial activity against Staphylococcus epidermidis ATCC 12228 after 18 hrs; type: functional; settings: ATCC 12228, 18 h; in short: as §1
Salmonella enteritidis = test: Antibacterial activity against Salmonella enterica subspecies enterica serotype Enteritidis 13076 after 18 hrs; type: functional, Salmonella enterica subsp. enterica serovar Enteritidis; settings: Salmonella enterica, 13076, 18 h; in short: as §1
[14] = Antibacterial activity against Salmonella enterica subspecies enterica serotype Poona NCTC 4840 after 18 hrs; type: functional, Salmonella enterica subsp. enterica serovar Poona; settings: NCTC 4840, 18 h; in short: as §1
Aeromonas hydrophila = test: Antibacterial activity against Aeromonas hydrophila OCC 778 after 18 hrs; type: functional; settings: OCC 778, 18 h; in short: as §1
[15] = Antibacterial activity against Salmonella enterica subspecies enterica serotype Virchow NCTC 5742 after 18 hrs; type: functional, Salmonella enterica subsp. enterica serovar Virchow; settings: NCTC 5742, 18 h; in short: as §1
Escherichia coli [16] = test: Antibacterial activity against Escherichia coli 700728 after 18 hrs; type: functional; settings: Escherichia coli, 700728, 18 h; in short: as §1
Staphylococcus aureus [17] = test: Antibacterial activity against Staphylococcus aureus OCC 104 after 18 hrs; type: functional; settings: OCC 104, 18 h; in short: as §1

MIC (Salmonella typhimurium): 16 to 64 µg/mL (≈ 35.4 to 142 µM)
MIC (Escherichia coli [1]): 4 to 64 µg/mL (≈ 8.86 to 142 µM)
MIC (Escherichia coli [2]): 4 to 64 µg/mL (≈ 8.86 to 142 µM)
MIC (Streptococcus viridans): 128 µg/mL (≈ 283 µM)
MIC (Enterococcus faecalis): 256 µg/mL (≈ 567 µM)
MIC (Klebsiella pneumoniae): 4 µg/mL (≈ 8.86 µM)
MIC (Proteus mirabilis): 16 µg/mL (≈ 35.4 µM)
MIC (Escherichia coli [3]): 4 to 64 µg/mL (≈ 8.86 to 142 µM)
MIC (Staphylococcus aureus [4]): 2 to 8 µg/mL (≈ 4.43 to 17.7 µM)
MIC [5]: 16 to 64 µg/mL (≈ 35.4 to 142 µM)
MIC (Escherichia coli [6]): 4 to 64 µg/mL (≈ 8.86 to 142 µM)
MIC (Proteus vulgaris): 32 µg/mL (≈ 70.8 µM)
MIC [7]: 16 to 64 µg/mL (≈ 35.4 to 142 µM)
MIC (Enterococcus faecium): 256 µg/mL (≈ 567 µM)
MIC (Staphylococcus aureus [8]): 2 to 8 µg/mL (≈ 4.43 to 17.7 µM)
MIC (Streptococcus pneumoniae): 64 µg/mL (≈ 142 µM)
MIC [9]: 16 to 64 µg/mL (≈ 35.4 to 142 µM)
MIC (Klebsiella aerogenes): 32 µg/mL (≈ 70.8 µM)
MIC [10]: 16 to 64 µg/mL (≈ 35.4 to 142 µM)
MIC (Staphylococcus aureus [12]): 2 to 8 µg/mL (≈ 4.43 to 17.7 µM)
MIC (Citrobacter freundii): 64 µg/mL (≈ 142 µM)
MIC [13]: 4 to 8 µg/mL (≈ 8.86 to 17.7 µM)
MIC (Salmonella enteritidis): 16 to 64 µg/mL (≈ 35.4 to 142 µM)
MIC [14]: 16 to 64 µg/mL (≈ 35.4 to 142 µM)
MIC (Aeromonas hydrophila): > 256 µg/mL
MIC [15]: 16 to 64 µg/mL (≈ 35.4 to 142 µM)
MIC (Escherichia coli [16]): 4 to 64 µg/mL (≈ 8.86 to 142 µM)
MIC (Staphylococcus aureus [17]): 2 to 8 µg/mL (≈ 4.43 to 17.7 µM)
SMILES: OC[C@H]1O[C@H](Oc2cc(Cl)ccc2Oc2ccc(Cl)cc2Cl)[C@@H](O)[C@@H](O)[C@@H]1O
MIC [11]: 8 µg/mL (≈ 17.7 µM)

Source: ChEMBL document CHEMBL4325893, “Synthesis and antibacterial profiles of targeted triclosan derivatives” (2019)
